Measured values from ChEMBL document CHEMBL2169753, “Pharmacophore-based virtual screening and biological evaluation of small molecule inhibitors for protein arginine methylation” (J Med Chem, 2012).
The source made the active and inactive calls. The calls are words filed in the database; no cut-off is given here.

Assays:
LNCaP [1] = assay: Inhibition of cell proliferation of human LNCAP cells in regular medium after 3 days; type: functional
Outline: (§1)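 LNCaP C-81 cells (passage 80–120) grown in phenol red-positive RPMI 1640 with 5% FBS, 2 mM glutamine, 50 µg/ml gentamicin at 37°C, 5% CO2. Plated at 2×10³ cells/well for 3 days, then exposed to compound (DMSO stock diluted 1000×; DMSO-matched controls) for 3 days. Cells counted with an image-based counter and normalized to control. Three independent experiments in triplicate, mean ± SD.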

[2] = target: T1, Histone-arginine methyltransferase CARM1 (Homo sapiens) (UniProt Q86X55); assay: Inhibition of His6x-tagged PRMT4 expressed in Escherichia coli BL21 (DE3) using Histone H3(1-31) substrate in the presence of [14C] SAM assessed as residual activity at 30 uM by liquid scintillation counting
T1 sequence (whole entry): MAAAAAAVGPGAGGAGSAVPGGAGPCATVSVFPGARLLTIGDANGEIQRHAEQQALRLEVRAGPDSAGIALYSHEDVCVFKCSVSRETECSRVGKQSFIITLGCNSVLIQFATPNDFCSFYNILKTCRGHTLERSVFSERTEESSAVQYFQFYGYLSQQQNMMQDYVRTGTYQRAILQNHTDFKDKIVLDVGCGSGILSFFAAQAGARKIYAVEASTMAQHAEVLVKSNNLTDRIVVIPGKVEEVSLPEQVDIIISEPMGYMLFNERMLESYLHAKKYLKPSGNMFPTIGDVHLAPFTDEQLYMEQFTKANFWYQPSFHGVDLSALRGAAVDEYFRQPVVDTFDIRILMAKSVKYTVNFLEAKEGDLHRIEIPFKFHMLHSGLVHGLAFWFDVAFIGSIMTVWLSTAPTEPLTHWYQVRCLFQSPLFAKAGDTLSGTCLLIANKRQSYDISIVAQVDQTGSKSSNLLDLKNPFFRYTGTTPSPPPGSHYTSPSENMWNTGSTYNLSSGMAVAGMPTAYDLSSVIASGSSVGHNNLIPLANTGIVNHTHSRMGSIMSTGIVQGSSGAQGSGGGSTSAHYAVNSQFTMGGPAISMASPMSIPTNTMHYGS
Outline: (§2)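 Recombinant PRMT4 (0.3 µM) with H3(1-31) at 400 µM, or PRMT5 (1 µM) with H4(1-20) at 2 µM. Substrate and 5 µM [14C]-SAM preincubated 5 min in 50 mM HEPES pH 8.0, 10 mM NaCl, 1 mM DTT at 30°C before enzyme was added. Reactions run 2 h (PRMT4) or 6 h 30 min (PRMT5), with or without 30 µM compound in 2% DMSO. Stopped on P81 paper, washed with NaHCO3, counted by scintillation. Activity normalized to no-inhibitor control.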

Histone H4 [3] = target: T2, Histone H4 (Homo sapiens, UniProt P62805); assay: Binding affinity to fluorescein-labeled Histone H4(1-20) by spectrofluorometry
Outline: (§3)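 H4(1-20) peptide bearing fluorescein on a Dpr residue, 1 µM, in 50 mM HEPES pH 8.0, 10 mM NaCl, 1 mM DTT at 30°C. Titrated with compound from 1 to 100 µM. Excitation 498 nm; emission intensity followed at 523–524 nm. Kd taken from the fluorescence titration.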

[4] = target: Protein arginine N-methyltransferase 5 (Homo sapiens) (UniProt O14744); assay: Inhibition of His6x-tagged PRMT5 expressed in Escherichia coli BL21 (DE3) using Histone H4(1-20 substrate in the presence of [14C] SAM assessed as residual activity at 30 uM by liquid scintillation counting; outline: as §2
Histone H4 [5] = target: T2, Histone H4; assay: Binding affinity to fluorescein-labeled Histone H4(1-20) assessed as peptide fluorescence quenching by spectrofluorometry; outline: as §3
[6] = target: Histone acetyltransferase p300 (Homo sapiens, UniProt Q09472); assay: Inhibition of recombinant p300 HAT domain using Histone H4(1-20) substrate assessed as inhibition of histone acetyltransferase activity after 10 mins by liquid scintillation counting
Outline: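 p300 HAT domain (residues 1287–1666), 0.03 µM, incubated with 10 µM H4-20, 5 µM [14C]-acetyl CoA and increasing compound in 50 mM HEPES pH 8.0, 50 mM NaCl, 0.5 mM DTT, 1 mM EDTA at 30°C for 10 min. Stopped on P81 paper and counted by liquid scintillation. Fractional activity plotted against concentration to give IC50.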

LNCaP [7] = assay: Antiproliferative activity against human LNCAP cells in regular medium after 3 days; type: functional, cell-based; outline: as §1
LNCaP [8] = assay: Inhibition of cell proliferation of human LNCAP cells in steroid reduced condition after 3 days; type: functional
Outline: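 C-81 cells (passage 80–120) plated at 2×10³ cells/well for 3 days, then starved 2 days in phenol red-free RPMI 1640 with 5% charcoal/dextran-treated FBS, 2 mM glutamine, 50 µg/ml gentamicin and 1 nM DHT. Refed with this medium, then treated for 3 days (solvent controls). Cells counted and normalized to control. Three independent experiments in triplicate, mean ± SD.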

Sequence of Histone acetyltransferase p300 (Q09472 whole entry, the tested form may be a part): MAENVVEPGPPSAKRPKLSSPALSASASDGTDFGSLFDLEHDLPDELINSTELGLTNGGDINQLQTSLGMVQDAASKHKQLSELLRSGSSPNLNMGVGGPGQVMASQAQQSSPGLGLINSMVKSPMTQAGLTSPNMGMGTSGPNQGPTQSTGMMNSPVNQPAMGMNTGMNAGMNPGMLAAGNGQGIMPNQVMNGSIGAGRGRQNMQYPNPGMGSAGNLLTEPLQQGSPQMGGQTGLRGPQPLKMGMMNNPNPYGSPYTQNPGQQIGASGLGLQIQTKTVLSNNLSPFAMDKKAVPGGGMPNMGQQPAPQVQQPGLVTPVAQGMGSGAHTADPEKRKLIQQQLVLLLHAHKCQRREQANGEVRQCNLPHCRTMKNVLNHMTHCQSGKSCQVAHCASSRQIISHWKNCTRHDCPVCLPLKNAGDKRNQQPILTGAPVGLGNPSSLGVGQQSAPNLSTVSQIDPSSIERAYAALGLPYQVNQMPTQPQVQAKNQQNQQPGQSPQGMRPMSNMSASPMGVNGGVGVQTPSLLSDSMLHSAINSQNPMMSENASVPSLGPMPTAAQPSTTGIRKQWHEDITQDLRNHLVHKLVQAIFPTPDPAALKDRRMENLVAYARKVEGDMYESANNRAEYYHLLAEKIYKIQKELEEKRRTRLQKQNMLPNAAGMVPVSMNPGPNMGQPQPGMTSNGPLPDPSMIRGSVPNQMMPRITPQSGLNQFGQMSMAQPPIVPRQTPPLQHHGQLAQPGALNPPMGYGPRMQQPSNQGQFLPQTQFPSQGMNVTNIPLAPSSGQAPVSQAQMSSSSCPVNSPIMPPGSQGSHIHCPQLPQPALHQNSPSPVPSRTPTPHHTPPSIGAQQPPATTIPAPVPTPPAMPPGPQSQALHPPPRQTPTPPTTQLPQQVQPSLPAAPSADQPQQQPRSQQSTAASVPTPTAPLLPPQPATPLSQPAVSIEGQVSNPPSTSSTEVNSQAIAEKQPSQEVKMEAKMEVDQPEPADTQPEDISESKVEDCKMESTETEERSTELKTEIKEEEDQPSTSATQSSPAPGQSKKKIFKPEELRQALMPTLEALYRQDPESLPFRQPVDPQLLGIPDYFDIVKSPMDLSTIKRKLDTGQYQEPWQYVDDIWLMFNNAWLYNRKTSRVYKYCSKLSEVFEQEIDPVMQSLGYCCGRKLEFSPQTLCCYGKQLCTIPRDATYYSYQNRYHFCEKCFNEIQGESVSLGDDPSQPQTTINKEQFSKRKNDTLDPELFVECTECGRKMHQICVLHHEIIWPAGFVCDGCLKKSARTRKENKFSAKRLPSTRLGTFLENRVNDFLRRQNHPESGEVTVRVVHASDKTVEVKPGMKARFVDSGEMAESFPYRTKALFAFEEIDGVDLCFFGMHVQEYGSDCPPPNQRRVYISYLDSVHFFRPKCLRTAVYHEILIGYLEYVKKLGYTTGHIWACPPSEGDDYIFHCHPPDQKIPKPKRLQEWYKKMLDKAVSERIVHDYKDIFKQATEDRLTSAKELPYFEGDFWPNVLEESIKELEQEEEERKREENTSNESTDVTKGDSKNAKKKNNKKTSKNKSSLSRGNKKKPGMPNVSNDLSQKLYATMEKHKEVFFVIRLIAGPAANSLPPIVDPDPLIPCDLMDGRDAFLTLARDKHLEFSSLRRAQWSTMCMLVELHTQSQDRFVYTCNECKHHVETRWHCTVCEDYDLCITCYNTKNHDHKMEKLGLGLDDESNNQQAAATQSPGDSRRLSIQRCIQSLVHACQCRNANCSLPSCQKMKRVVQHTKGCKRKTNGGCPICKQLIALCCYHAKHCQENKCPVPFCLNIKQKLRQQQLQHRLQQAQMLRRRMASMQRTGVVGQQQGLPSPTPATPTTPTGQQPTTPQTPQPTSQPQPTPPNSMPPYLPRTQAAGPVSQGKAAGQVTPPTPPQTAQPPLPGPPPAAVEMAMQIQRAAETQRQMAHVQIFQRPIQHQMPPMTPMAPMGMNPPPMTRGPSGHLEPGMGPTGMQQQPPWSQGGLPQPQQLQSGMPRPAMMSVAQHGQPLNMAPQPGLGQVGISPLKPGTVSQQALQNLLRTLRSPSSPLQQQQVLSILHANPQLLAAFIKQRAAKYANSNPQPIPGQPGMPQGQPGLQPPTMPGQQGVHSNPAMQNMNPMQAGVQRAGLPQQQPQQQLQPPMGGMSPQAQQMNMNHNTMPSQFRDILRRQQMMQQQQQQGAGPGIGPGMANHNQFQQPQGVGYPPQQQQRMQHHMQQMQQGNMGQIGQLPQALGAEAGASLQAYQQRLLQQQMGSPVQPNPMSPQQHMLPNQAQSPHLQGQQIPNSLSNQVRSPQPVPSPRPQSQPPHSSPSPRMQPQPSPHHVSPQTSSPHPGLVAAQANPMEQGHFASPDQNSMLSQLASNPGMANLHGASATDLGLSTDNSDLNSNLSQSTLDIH
Sequence of Protein arginine N-methyltransferase 5 (Homo sapiens) (O14744 whole entry): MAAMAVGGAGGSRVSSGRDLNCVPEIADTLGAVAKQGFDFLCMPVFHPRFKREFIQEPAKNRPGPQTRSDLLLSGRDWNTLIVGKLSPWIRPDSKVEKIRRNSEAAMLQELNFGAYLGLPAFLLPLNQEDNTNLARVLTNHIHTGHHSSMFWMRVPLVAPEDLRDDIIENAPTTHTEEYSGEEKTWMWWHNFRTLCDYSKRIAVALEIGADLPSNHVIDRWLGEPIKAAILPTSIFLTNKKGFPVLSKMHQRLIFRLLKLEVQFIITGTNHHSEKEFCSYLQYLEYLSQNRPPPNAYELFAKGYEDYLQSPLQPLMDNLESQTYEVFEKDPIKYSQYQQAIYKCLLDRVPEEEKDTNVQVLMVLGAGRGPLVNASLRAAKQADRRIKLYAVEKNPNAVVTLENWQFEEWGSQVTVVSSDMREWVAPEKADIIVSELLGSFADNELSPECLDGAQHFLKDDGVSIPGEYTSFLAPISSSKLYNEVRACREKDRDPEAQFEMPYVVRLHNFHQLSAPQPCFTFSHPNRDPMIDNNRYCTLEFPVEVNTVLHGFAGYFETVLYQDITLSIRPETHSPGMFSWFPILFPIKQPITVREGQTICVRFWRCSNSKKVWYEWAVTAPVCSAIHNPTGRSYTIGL

Activity [2] | Kd (Histone H4 [3]) | Activity [4] | Activity (Histone H4 [5]) | IC50 [6] | inhibition [6] | Compound | inhibition (INH) (LNCaP [1]) | inhibition (LNCaP [7]) | inhibition (INH) (LNCaP [8])
38% | 23.8 µM | 20% | Active | 15.2 µM | Dose-dependent effect | O=C(c1ccc(O)c(NC(=O)c2cccc3ccccc23)c1)c1ccc(O)c(NC(=O)c2cccc3ccccc23)c1 | 32% |  | 
 |  |  |  |  |  | O=C(NN=C1C=CC(=NOS(=O)(=O)c2ccccc2)C=C1)c1cc2ccccc2cc1O | 70% | Dose-dependent effect | 30%
